# Source: ChEMBL document CHEMBL4184148 (Bioorg Med Chem Lett, 2017)
# Experiments:
# [1] = molecular target: MAP kinase-interacting serine/threonine-protein kinase 2 (Homo sapiens) (UniProt Q9HBH9); experiment: Binding affinity to wild-type human partial length MKNK2 (G63 to S388 residues) expressed in HEK293 cells at 1 uM by Kinomescan method relative to control; format: cell-based
# [2] = molecular target: Ribosomal protein S6 kinase alpha-6 (Homo sapiens) (UniProt Q9UK32); experiment: Binding affinity to wild-type human partial length C-terminal RSK4 kinase domain 2 (I401 to Y711 residues) expressed in Escherichia coli BL21 at 1 uM by Kinomescan method relative to control
# [3] = molecular target: Mitogen-activated protein kinase 14 (Homo sapiens) (UniProt Q16539); experiment: Binding affinity to wild-type human full length p38-alpha (M1 to S360 residues) expressed in Escherichia coli BL21 at 1 uM by Kinomescan method relative to control
# Method in brief: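 Kinome-wide competition binding panel run by an outside provider, with each compound tested at a single concentration. Activity is read against the kinase panel.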
# [4] = molecular target: Calcium-dependent protein kinase 1 (Plasmodium falciparum) (UniProt P62344); experiment: Binding affinity to wild-type Plasmodium falciparum full length CDPK1 (M1 to S524 residues) expressed in HEK293 cells at 1 uM by Kinomescan method relative to control; format: cell-based
# [5] = molecular target: cGMP-dependent protein kinase 2 (Homo sapiens) (UniProt Q13237); experiment: Binding affinity to wild-type human partial length PRKG2 (S422 to F762 residues) expressed in HEK293 cells at 1 uM by Kinomescan method relative to control; format: cell-based
# [6] = molecular target: Serine/threonine-protein kinase/endoribonuclease IRE1 (Homo sapiens) (UniProt O75460); experiment: Binding affinity to wild-type human partial length ERN1 (S551 to E852 residues) expressed in HEK293 cells at 1 uM by Kinomescan method relative to control; format: cell-based
# [7] = molecular target: Tyrosine-protein kinase CSK (Homo sapiens) (UniProt P41240); experiment: Binding affinity to wild-type human full length CSK (M1 to L450 residues) expressed in Escherichia coli BL21 at 1 uM by Kinomescan method relative to control
# Method in brief: (§1)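 Run as one kinome-wide competition binding panel with each compound at a single fixed concentration. Results were plotted as a kinome-wide selectivity map.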
# [8] = molecular target: Phosphatidylinositol 5-phosphate 4-kinase type-2 gamma (Homo sapiens) (UniProt Q8TBX8); experiment: Binding affinity to wild-type human partial length PIP5K2C (M1 to A421 residues) expressed in HEK293 cells at 1 uM by Kinomescan method relative to control; format: cell-based
# [9] = molecular target: BDNF/NT-3 growth factors receptor (Homo sapiens) (UniProt Q16620); experiment: Binding affinity to wild-type human partial length TRKB (Q547 to G838 residues) expressed in HEK293 cells at 1 uM by Kinomescan method relative to control; format: cell-based
# [10] = molecular target: Tyrosine-protein kinase HCK (Homo sapiens) (UniProt P08631); experiment: Binding affinity to wild-type human full length HCK (M22 to P526 residues) expressed in Escherichia coli BL21 at 1 uM by Kinomescan method relative to control; method in brief: as §1
# [11] = molecular target: Receptor-interacting serine/threonine-protein kinase 2 (Homo sapiens) (UniProt O43353); experiment: Binding affinity to wild-type human partial length RIPK2 (M1 to K310 residues) expressed in Escherichia coli BL21 at 1 uM by Kinomescan method relative to control
# [12] = system: Epidermal growth factor receptor (Homo sapiens), P00533 [L858R]; experiment: Binding affinity to human partial length EGFR L858R mutant (R669 to V1011 residues) expressed in Escherichia coli BL21 at 1 uM by Kinomescan method relative to control
# [13] = molecular target: Dual specificity mitogen-activated protein kinase kinase 3 (Homo sapiens) (UniProt P46734); experiment: Binding affinity to wild-type human full length MEK3 (M1 to S318 residues) expressed in HEK293 cells at 1 uM by Kinomescan method relative to control; format: cell-based; method in brief: as §1
# [14] = molecular target: Mitogen-activated protein kinase 9 (Homo sapiens) (UniProt P45984); experiment: Binding affinity to wild-type human full length JNK2 (M1 to Q382 residues) expressed in HEK293 cells at 1 uM by Kinomescan method relative to control; format: cell-based; method in brief: as §1
# [15] = molecular target: Dual specificity protein kinase CLK1 (Homo sapiens) (UniProt P49759); experiment: Binding affinity to wild-type human full length CLK1 (M1 to I484 residues) expressed in Escherichia coli BL21 at 1 uM by Kinomescan method relative to control; method in brief: as §1
# [16] = molecular target: T1, Aurora kinase C (Homo sapiens, UniProt Q9UQB9); experiment: Inhibition of recombinant full length GST-tagged human Aurora C expressed in baculovirus expression system by Z'LYTE assay
# T1 sequence (Q9UQB9 whole entry): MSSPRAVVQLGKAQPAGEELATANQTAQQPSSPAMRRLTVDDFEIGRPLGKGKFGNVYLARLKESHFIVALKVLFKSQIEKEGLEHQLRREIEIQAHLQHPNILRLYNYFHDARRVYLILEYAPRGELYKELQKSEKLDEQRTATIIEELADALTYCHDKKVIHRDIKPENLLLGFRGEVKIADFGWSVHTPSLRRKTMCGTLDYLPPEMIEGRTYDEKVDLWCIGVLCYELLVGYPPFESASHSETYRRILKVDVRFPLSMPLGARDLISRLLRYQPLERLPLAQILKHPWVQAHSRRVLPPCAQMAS
# Method in brief: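 Biochemical IC50 from a Z'LYTE kinase assay, with ATP at the Km for each kinase. Values are reported with standard error.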
# [17] = molecular target: Epidermal growth factor receptor (Homo sapiens) (UniProt P00533); experiment: Binding affinity to human partial length EGFR S752-I759del mutant expressed in Escherichia coli BL21 at 1 uM by Kinomescan method relative to control
# [18] = system: Hepatocyte growth factor receptor (Homo sapiens), P08581 [M1250T]; experiment: Binding affinity to human partial length MET M1250T mutant (D1010 to S1367 residues) expressed in Escherichia coli BL21 at 1 uM by Kinomescan method relative to control
# [19] = system: Fibroblast growth factor receptor 3 (Homo sapiens), P22607 [G697C]; experiment: Binding affinity to human partial length FGFR3 G697C mutant (R442 to S771 residues) expressed in Escherichia coli BL21 at 1 uM by Kinomescan method relative to control
# [20] = molecular target: Bone morphogenetic protein receptor type-1A (Homo sapiens) (UniProt P36894); experiment: Binding affinity to wild-type human partial length BMPR1A (Q214 to I532 residues) expressed in Escherichia coli BL21 at 1 uM by Kinomescan method relative to control
# [21] = molecular target: Serine/threonine-protein kinase PLK4 (Homo sapiens, UniProt O00444); experiment: Inhibition of GST-tagged human PLK4 (1 to 836 residues) by Lanthascreen binding assay
# [22] = molecular target: Serine/threonine-protein kinase D2 (Homo sapiens) (UniProt Q9BZL6); experiment: Binding affinity to wild-type human partial length PRKD2 (A519 to E838 residues) expressed in Escherichia coli BL21 at 1 uM by Kinomescan method relative to control
# [23] = molecular target: Ephrin type-B receptor 1 (Homo sapiens) (UniProt P54762); experiment: Binding affinity to wild-type human partial length EPHB1 (P589 to T911 residues) expressed in Escherichia coli BL21 at 1 uM by Kinomescan method relative to control
# Sequence of Ephrin type-B receptor 1 (Homo sapiens) (P54762 whole entry, the tested form may be a part): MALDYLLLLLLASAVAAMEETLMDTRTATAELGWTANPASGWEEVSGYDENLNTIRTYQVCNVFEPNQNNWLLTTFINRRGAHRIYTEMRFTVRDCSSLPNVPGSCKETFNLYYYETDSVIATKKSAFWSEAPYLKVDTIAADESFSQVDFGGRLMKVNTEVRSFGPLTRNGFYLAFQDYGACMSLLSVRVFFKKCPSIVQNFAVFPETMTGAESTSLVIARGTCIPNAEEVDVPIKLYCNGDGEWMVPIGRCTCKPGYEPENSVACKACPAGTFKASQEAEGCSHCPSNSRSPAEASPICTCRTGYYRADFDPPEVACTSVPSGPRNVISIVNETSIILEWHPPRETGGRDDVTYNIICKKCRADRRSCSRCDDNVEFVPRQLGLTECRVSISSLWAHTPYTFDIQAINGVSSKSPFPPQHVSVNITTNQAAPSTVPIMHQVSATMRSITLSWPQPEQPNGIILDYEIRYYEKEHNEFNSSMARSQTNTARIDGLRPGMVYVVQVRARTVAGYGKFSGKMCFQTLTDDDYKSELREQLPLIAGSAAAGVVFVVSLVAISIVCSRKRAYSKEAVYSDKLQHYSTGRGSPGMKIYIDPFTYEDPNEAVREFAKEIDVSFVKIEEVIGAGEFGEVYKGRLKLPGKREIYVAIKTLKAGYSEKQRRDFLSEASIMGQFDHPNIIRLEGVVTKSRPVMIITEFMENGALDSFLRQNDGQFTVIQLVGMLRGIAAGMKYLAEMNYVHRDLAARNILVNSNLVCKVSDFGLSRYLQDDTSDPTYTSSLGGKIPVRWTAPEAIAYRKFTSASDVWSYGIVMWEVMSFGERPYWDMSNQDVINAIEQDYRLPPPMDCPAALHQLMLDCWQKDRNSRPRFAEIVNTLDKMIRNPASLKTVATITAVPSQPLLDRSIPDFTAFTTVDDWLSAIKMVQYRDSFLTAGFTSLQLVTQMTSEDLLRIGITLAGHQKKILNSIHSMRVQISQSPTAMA
# Sequence of Calcium-dependent protein kinase 1 (Plasmodium falciparum) (P62344 2-524 limits assumed): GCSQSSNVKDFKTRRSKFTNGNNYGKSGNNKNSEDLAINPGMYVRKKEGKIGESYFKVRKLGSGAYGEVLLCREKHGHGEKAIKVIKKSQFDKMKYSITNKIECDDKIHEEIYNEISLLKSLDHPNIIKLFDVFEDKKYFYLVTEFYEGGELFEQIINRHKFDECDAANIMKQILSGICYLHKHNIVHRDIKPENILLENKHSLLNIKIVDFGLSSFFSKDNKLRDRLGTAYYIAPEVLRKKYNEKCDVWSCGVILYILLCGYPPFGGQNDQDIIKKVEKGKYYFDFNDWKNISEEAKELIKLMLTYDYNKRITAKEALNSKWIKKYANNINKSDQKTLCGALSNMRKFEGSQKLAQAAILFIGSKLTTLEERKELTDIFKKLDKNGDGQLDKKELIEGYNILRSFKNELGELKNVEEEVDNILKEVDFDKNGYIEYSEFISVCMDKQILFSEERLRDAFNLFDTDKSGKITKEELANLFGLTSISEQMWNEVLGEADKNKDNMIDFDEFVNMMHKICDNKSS
# Sequence of Tyrosine-protein kinase CSK (Homo sapiens) (P41240 2-450 limits assumed): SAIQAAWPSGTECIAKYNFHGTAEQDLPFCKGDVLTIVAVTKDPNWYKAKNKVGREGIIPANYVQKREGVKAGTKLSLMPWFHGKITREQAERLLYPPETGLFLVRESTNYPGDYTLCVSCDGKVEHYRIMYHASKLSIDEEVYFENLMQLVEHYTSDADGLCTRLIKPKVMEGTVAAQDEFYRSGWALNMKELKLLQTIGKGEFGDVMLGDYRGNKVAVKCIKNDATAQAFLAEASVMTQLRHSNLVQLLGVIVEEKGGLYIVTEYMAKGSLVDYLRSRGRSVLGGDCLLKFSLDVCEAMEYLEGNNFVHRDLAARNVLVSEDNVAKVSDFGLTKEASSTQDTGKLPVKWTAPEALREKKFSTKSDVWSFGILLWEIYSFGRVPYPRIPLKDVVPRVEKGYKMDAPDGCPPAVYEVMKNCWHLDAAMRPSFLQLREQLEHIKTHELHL
# Sequence of Dual specificity protein kinase CLK1 (Homo sapiens) (P49759 whole entry, looked up, the tested form may be a part): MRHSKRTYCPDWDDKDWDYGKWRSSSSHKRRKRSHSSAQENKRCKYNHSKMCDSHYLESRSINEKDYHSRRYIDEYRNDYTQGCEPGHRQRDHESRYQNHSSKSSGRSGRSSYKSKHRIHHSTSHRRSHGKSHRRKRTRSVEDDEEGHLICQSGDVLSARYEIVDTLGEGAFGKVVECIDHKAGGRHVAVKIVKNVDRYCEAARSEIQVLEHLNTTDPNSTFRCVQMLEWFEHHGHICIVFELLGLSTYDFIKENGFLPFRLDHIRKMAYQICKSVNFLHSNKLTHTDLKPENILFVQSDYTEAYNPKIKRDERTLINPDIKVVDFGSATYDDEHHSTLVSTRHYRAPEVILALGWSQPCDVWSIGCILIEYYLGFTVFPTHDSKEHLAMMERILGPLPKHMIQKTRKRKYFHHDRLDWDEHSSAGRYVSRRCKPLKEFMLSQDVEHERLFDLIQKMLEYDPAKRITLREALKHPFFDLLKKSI
# Sequence of Dual specificity mitogen-activated protein kinase kinase 3 (Homo sapiens) (P46734 whole entry, the tested form may be a part): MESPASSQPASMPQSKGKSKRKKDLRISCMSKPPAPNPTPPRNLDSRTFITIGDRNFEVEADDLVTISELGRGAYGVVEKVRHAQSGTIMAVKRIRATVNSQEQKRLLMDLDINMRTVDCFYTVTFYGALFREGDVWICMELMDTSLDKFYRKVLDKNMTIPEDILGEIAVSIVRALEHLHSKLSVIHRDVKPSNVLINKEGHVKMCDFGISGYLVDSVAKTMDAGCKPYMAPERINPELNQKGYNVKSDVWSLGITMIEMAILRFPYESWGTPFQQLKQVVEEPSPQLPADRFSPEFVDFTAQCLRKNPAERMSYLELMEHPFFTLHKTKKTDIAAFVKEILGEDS
# Sequence of Mitogen-activated protein kinase 14 (Homo sapiens) (Q16539 whole entry, the tested form may be a part): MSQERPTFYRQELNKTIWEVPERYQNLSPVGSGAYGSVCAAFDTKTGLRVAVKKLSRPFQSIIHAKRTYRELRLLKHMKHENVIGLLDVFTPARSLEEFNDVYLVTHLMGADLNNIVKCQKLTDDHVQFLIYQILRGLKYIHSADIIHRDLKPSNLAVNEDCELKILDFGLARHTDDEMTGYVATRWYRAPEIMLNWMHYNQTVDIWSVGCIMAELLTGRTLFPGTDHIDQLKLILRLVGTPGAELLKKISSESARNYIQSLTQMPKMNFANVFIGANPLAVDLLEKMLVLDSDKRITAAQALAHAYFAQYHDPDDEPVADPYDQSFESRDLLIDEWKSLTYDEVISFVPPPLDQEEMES
# Sequence of Receptor-interacting serine/threonine-protein kinase 2 (Homo sapiens) (O43353 whole entry, the tested form may be a part): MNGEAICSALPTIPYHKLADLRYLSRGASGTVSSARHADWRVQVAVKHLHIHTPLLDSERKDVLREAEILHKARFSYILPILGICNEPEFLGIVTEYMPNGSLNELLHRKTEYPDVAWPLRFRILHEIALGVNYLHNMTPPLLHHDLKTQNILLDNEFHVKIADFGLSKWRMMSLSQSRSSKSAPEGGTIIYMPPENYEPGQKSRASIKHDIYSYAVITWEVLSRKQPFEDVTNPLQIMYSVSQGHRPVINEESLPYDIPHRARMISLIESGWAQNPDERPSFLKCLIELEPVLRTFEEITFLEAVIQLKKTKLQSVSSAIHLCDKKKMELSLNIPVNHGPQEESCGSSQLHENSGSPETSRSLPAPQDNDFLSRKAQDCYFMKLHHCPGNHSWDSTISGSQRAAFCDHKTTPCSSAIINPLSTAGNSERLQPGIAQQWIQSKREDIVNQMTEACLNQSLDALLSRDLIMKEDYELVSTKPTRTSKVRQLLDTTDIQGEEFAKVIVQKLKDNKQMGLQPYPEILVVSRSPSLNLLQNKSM
# Sequence of Fibroblast growth factor receptor 3 (Homo sapiens), P22607 [G697C] (P22607 whole entry G697C, the tested form may be a part): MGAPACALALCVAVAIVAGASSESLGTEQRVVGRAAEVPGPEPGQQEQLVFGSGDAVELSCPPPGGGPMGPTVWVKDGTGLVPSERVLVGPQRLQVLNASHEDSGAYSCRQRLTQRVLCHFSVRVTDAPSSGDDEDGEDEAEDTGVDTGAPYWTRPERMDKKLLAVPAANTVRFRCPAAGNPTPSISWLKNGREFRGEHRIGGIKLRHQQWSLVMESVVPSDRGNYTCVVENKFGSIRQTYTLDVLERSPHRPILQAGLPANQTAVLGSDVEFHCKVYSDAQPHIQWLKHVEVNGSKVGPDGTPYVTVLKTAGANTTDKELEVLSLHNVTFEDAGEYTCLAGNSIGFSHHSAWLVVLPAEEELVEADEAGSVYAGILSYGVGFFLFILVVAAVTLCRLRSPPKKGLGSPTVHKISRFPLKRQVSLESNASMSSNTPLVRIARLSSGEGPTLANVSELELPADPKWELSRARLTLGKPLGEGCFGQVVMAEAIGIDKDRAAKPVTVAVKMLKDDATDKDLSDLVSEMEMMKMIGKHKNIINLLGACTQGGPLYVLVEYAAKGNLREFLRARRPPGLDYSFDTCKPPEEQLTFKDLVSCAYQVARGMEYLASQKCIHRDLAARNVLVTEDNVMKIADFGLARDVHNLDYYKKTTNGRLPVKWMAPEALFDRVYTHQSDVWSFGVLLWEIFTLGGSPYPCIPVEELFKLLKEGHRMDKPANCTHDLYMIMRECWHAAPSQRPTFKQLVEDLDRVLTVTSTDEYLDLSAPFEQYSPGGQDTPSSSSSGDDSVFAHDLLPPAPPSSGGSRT
# Sequence of Mitogen-activated protein kinase 9 (Homo sapiens) (P45984 whole entry, looked up, the tested form may be a part): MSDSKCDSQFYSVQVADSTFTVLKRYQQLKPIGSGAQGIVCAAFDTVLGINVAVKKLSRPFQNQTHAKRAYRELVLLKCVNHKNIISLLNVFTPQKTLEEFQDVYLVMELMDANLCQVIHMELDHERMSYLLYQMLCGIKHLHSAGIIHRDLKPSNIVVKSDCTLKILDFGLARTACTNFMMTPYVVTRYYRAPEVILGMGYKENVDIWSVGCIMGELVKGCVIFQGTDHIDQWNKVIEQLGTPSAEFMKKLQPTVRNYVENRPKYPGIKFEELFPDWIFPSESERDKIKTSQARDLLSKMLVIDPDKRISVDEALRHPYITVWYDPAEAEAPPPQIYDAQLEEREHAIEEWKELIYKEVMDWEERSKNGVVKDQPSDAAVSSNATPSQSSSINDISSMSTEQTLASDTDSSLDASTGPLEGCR
Compound,Activity [1],Activity [2],Activity [3],Activity [4],Activity [5],Activity [6],Activity [7],Activity [8],Activity [9],Activity [10],Activity [11],Activity [12],Activity [13],Activity [14],Activity [15],IC50 [16],Activity [17],Activity [18],Activity [19],Activity [20],other results
C=CC(=O)Nc1ccc(C(=O)Nc2ccc(Nc3ncc4c(n3)N(C)c3ccc(C)cc3C(=O)N4C)cc2)cc1,66%,100%,100%,100%,88%,87%,84%,56%,100%,100%,89%,86%,92%,92%,100%,63 nM,96%,93%,93%,82%,IC50 [21]: 43.5 nM; Activity [22]: 98%; Activity [23]: 92%
CCC(=O)Nc1ccc(C(=O)Nc2ccc(Nc3ncc4c(n3)N(C)c3ccc(C)cc3C(=O)N4C)cc2)cc1,84%,100%,100%,74%,84%,100%,93%,100%,84%,74%,98%,65%,65%,91%,98%,53 nM,90%,93%,95%,100%,IC50 [21]: 82 nM; Activity [22]: 98%; Activity [23]: 80%
